The values that follow come from ChEMBL document CHEMBL2401663, “(Biphenyl-4-yl)methylammonium chlorides: potent anticonvulsants that modulate Na+ currents” (J Med Chem, 2013).

The source made the active and inactive calls. The rule behind the calls is not given here.

Series [1] in a line: Toxicity in ip dosed albino Sprague-Dawley rat assessed as behavioral toxicity after 0.25 to 4 hrs. The conditions noted are these: in vivo. Format: organism-based. The essentials: (§1)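 Male albino Sprague-Dawley rats dosed ip or orally, scored for behavioral toxicity (neurological impairment). TD50 is in mg/kg, taken at the time of peak effect.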
In series [2] the test system is Mus musculus. The series is described as follows: Anticonvulsant activity against ip dosed albino CF1 mouse after 0.5 to 2 hrs by 6 Hz psychomotor seizure test. Format: functional.
Series [3] can be described thus: Toxicity in po dosed albino Sprague-Dawley rat assessed as behavioral toxicity after 0.25 to 4 hrs. Format: organism-based. The conditions noted are these: in vivo. The method in brief:
as §1

Series [4] concerns Rattus norvegicus. The series is described as follows: Anticonvulsant activity against po dosed albino Sprague-Dawley rat after 0.25 to 4 hrs by maximal electroshock seizure test. Format: functional. The essentials:
(§2)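 Male albino Sprague-Dawley rats dosed ip or orally under the NIH Anticonvulsant Screening Program, tested by maximal electroshock seizure.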
In general terms: The maximal electroshock test induces tonic seizures with an electrical stimulus.

The test system of series [5] is Mus musculus. The series is described as follows: Anticonvulsant activity against ip dosed albino CF1 mouse after 0.5 hrs by maximal electroshock seizure test. Format: functional.
The subject of series [6] is Rattus norvegicus. In words: Anticonvulsant activity against ip dosed albino Sprague-Dawley rat after 0.25 to 4 hrs by maximal electroshock seizure test. Format: functional. The essentials: as §2
Series [7] relates to Mus musculus. In words: Toxicity in ip dosed albino CF1 mouse after 0.5 to 2 hrs by rotorod test. The conditions noted are these: in vivo. Format: organism-based. (In the rotarod test animals must keep their balance on a rotating rod.)
For series [8], the system named is Mus musculus. In words: Anticonvulsant activity against ip dosed albino CF1 mouse after 1 hr by 6 Hz psychomotor seizure test. Format: functional.
The test system of series [9] is Rattus norvegicus. In words: Anticonvulsant activity against ip dosed albino Sprague-Dawley rat after […] by maximal electroshock seizure test. Format: functional.
The nature of series [10]: Toxicity in ip dosed albino CF1 mouse after 0.25 to 4 hrs by rotorod test. Format: organism-based. The conditions noted are these: in vivo.
Series [11] relates to Mus musculus. The series is described as follows: Anticonvulsant activity against ip dosed albino CF1 mouse after 2 hrs by subcutaneous pentylenetetrazol test. Format: functional. The conditions noted are these: albino CF1, 2 h.
In series [12] the test system is Mus musculus. In words: Anticonvulsant activity against ip dosed albino CF1 mouse after 0.25 to 4 hrs by maximal electroshock seizure test. Format: functional.
The subject of series [13] is Mus musculus. In words: Anticonvulsant activity against ip dosed albino CF1 mouse after 1 to 4 hrs by 6 Hz psychomotor seizure test. Format: functional.
Series [14] relates to Mus musculus. The series is described as follows: Anticonvulsant activity against ip dosed albino CF1 mouse after 4 hrs by maximal electroshock seizure test. Format: functional.
Series [15] concerns Mus musculus. In words: Anticonvulsant activity against ip dosed albino CF1 mouse after 0.25 to 4 hrs by subcutaneous pentylenetetrazol test. Format: functional.
Series [16] relates to Mus musculus. In words: Anticonvulsant activity against ip dosed albino CF1 mouse after 0.25 to 1 hr by 6 Hz psychomotor seizure test. Format: functional.
Series [17] deals with Mus musculus. The series is described as follows: Anticonvulsant activity against ip dosed albino CF1 mouse after […] by subcutaneous pentylenetetrazol test. Format: functional.
For series [18], the system named is Mus musculus. In words: Toxicity in ip dosed albino CF1 mouse after […] by rotorod test. Format: organism-based. The note with it: in vivo.
Series [19] relates to Mus musculus. The series is described as follows: Anticonvulsant activity against ip dosed albino CF1 mouse after […] by maximal electroshock seizure test. Format: functional.
The test system of series [20] is Rattus norvegicus. In words: Anticonvulsant activity against ip dosed albino Sprague-Dawley rat after 0.25 to 2 hrs by maximal electroshock seizure test. Format: functional. The method in brief: as §2
The species named for series [21] is Rattus norvegicus. The series is described as follows: Inhibition of Na+ channel in rat embryonic cortical neurons assessed as frequency-dependent inactivation at 20 uM by whole cell voltage clamp technique relative to control.
Series [22] is described as follows: Inhibition of Na+ channel in mouse CAD cells assessed as slow inactivation by whole cell voltage clamp technique. Format: cell-based. The method in brief: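 CAD cells (Ham's F12/EMEM, 8% FBS, 37 °C, 5% CO2) by whole-cell voltage clamp at room temperature. Na+ channel slow inactivation measured at −50 mV; IC50 is the concentration at which half of the channels reach a slow-inactivated state.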

The test system of series [23] is Rattus norvegicus. The series is described as follows: Anticonvulsant activity against po dosed albino Sprague-Dawley rat after 2 hrs by maximal electroshock seizure test. Format: functional. The essentials: as §2
Series [24] relates to Rattus norvegicus. In words: Anticonvulsant activity against ip dosed albino Sprague-Dawley rat after 2 hrs by maximal electroshock seizure test. Format: functional. The essentials:
as §2

Series [25] concerns CAD. In words: Inhibition of Na+ channel in mouse CAD cells assessed as hyperpolarizing shift at 1 uM by whole cell voltage clamp technique (reference value: -71.6 +/- 0.6 mV). Format: cell-based. The method in brief:
(§3)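 Steady-state fast inactivation in CAD cells by whole-cell voltage clamp at room temperature. Cells held at −80 mV, given 500-ms prepulses from −120 to −10 mV in 10-mV steps, then a 20-ms step to 0 mV. Curves fitted with a single Boltzmann; V1/2 shift compared with 0.1% DMSO by ANOVA and Dunnett's test. Mean ± SEM.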

Series [26] relates to CAD. The series is described as follows: Inhibition of Na+ channel in mouse CAD cells assessed as hyperpolarizing shift at 30 uM by whole cell voltage clamp technique (reference value: -71.6 +/- 0.6 mV). Format: cell-based. The essentials: as §3
The species named for series [27] is Rattus norvegicus. The series is described as follows: Inhibition of Na+ channel in rat embryonic cortical neurons assessed as steady state activation at 20 uM by whole cell voltage clamp technique relative to control. The essentials: (§4)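 Embryonic day 19 rat cortical neurons by whole-cell voltage clamp at room temperature, with protocols mostly as for CAD cells. 20 μM compared with 0.1% DMSO. Activation from 15-ms pulses, −70 to +80 mV; conductance G = I/(Vm − Vrev); Boltzmann fits giving V1/2 and k. Mean ± SEM; ANOVA with post-hoc test.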

The species entered for series [28] is Rattus norvegicus. In words: Inhibition of Na+ channel in rat embryonic cortical neurons assessed as slow inactivation at 20 uM by whole cell voltage clamp technique. The essentials: as §4
For series [29], the species on record is Rattus norvegicus. In words: Protective index, ratio of TD50 for albino Sprague-Dawley rat to ED50 for albino Sprague-Dawley rat. Format: functional. The essentials: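 Protective index is TD50/ED50, both from orally dosed male Sprague-Dawley rats. TD50 is for behavioral toxicity and ED50 is for maximal electroshock seizure.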
For series [30], the species on record is Rattus norvegicus. The series is described as follows: Inhibition of Na+ channel in rat embryonic cortical neurons assessed as fast inactivation at 20 uM by whole cell voltage clamp technique (reference value: -53.9 +/- 1.2 mV). The essentials:
as §4

The subject of series [31] is CAD. The series is described as follows: Inhibition of Na+ channel in mouse CAD cells assessed as frequency-dependent inactivation at 10 uM by whole cell voltage clamp technique relative to control. Format: cell-based. The method in brief:
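Frequency (use)-dependent inhibition of Na+ currents in CAD cells by whole-cell voltage clamp at room temperature. Current trend and amplitude at 10 μM compared with control.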

The subject of series [32] is Mus musculus. In words: Toxicity in ip dosed albino CF1 mouse after 6 hrs by rotorod test. Format: organism-based. The note with it: in vivo.
Series [33] concerns CAD. In words: Inhibition of Na+ channel in mouse CAD cells assessed as fast inactivation by whole cell voltage clamp technique. Format: cell-based. The method in brief:
as §3

Series [34] has as its system Rattus norvegicus. The series is described as follows: Toxicity in ip dosed albino Sprague-Dawley rat assessed as behavioral toxicity after 2 hrs. The conditions noted are these: in vivo. Format: organism-based. The method in brief:
as §1

The subject of series [35] is Mus musculus. In words: Anticonvulsant activity against ip dosed albino CF1 mouse after 4 hrs by subcutaneous pentylenetetrazol test. Format: functional. The conditions noted are these: albino CF1, 4 h.
Series [36] relates to Rattus norvegicus. In words: Anticonvulsant activity against po dosed albino Sprague-Dawley rat […] by maximal electroshock seizure test. Format: functional. The method in brief:
as §2

The test system of series [37] is Mus musculus. In words: Anticonvulsant activity against ip dosed albino CF1 mouse after 2 hrs by 6 Hz psychomotor seizure test. Format: functional.
Series [38] deals with Mus musculus. The series is described as follows: Anticonvulsant activity against ip dosed albino CF1 mouse after 0.5 to 2 hrs by maximal electroshock seizure test. Format: functional.
Series [39] has as its system Rattus norvegicus. The series is described as follows: Anticonvulsant activity against po dosed albino Sprague-Dawley rat after 5 hrs by maximal electroshock seizure test. Format: functional. The method in brief: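 Male albino Sprague-Dawley rats given compound orally under the NIH Anticonvulsant Screening Program, then challenged by maximal electroshock.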
Series [40] has as its system Mus musculus. The series is described as follows: Anticonvulsant activity against ip dosed albino CF1 mouse after 1 hr by maximal electroshock seizure test. Format: functional.

With `COC(=O)c1cccc(-c2ccc(CN)cc2)c1.Cl`, the TD50 in [1] was over 30 mg/kg; in [3], over 30 mg/kg; with Mus musculus [7], 100 mg/kg. The ED50 was over 300 mg/kg in the series on Mus musculus [2], over 30 mg/kg in the series on Rattus norvegicus [4], 100 mg/kg in the series with Mus musculus [5] and over 30 mg/kg in the series with Rattus norvegicus [6].
`Cl.NCc1ccc(-c2cccc(F)c2)cc1`: the TD50 was over 65 mg/kg in [1], over 30 mg/kg in series [3] and over 100 mg/kg in [10]. For the same compound, the median effective dose (ED50) in the series with Mus musculus [8] is 50 mg/kg; with Rattus norvegicus [9], 65 mg/kg; with Rattus norvegicus [4] it was over 30 mg/kg; in the series on Mus musculus [11] it was 50 mg/kg; with Mus musculus [12], over 50 mg/kg.
On to `Cl.NCc1ccc(-c2ccc(F)cc2)cc1`, for which the TD50 was over 30 mg/kg in series [1], over 30 mg/kg in series [3] and over 50 mg/kg in [10]. Besides, the ED50 is under 100 mg/kg with Mus musculus [13]; 50 mg/kg in the series on Mus musculus [14]; over 50 mg/kg in the series with Mus musculus [15]; over 30 mg/kg in the series with Rattus norvegicus [4]; over 30 mg/kg with Rattus norvegicus [6].
Consider `Cl.NCc1ccc(-c2ccccc2OC(F)(F)F)cc1`, for which the ED50 with Mus musculus [16] was under 50 mg/kg; in the series on Mus musculus [17], over 120 mg/kg; in the series on Mus musculus [19], 40 mg/kg; with Rattus norvegicus [4], over 30 mg/kg; in the series on Rattus norvegicus [20], under 30 mg/kg. Further, the TD50 in series [1] is over 30 mg/kg; in the series with Mus musculus [18], 72 mg/kg; in [3], over 30 mg/kg.
In the case of `Cl.NCc1ccc(-c2cccc(OC(F)(F)F)c2)cc1`, the inhibition result in the series filed under Rattus norvegicus [21], in the series filed under Rattus norvegicus [27], in the series with CAD [31] and in the series with CAD [33] was “inactive” each time. Moreover, in series [22], the IC50 amounted to 2.7 µM. Besides, the ED50 in the series with Rattus norvegicus [23] was found to be 8.7 mg/kg; in the series on Rattus norvegicus [24], 16 mg/kg; with Mus musculus [8], 43 mg/kg; in the series with Mus musculus [5] it was 25 mg/kg; in the series on Mus musculus [35], 81 mg/kg. For the same compound, the V1/2 in the series on CAD [25] is 11.2 mV; with CAD [26], 26.5 mV; in the series filed under Rattus norvegicus [30], -69.6 mV. In the series listed under Rattus norvegicus [28], the inhibition result was “Active”. Also, the “Ratio TD50/ED50” value in the series listed under Rattus norvegicus [29] is given as over 57. The TD50 in [3] is over 500 mg/kg; with Mus musculus [32], 81 mg/kg; in the series with Rattus norvegicus [34], 72 mg/kg.
`O=C1NC(=O)C(c2ccccc2)(c2ccccc2)N1` [PHENYTOIN] returned an ED50 in the series on Rattus norvegicus [36] of 30 mg/kg.
Turning to `Cl.NCc1ccc(-c2ccc(OC(F)(F)F)cc2)cc1`, the TD50 in [1] is over 30 mg/kg; in series [3] it was over 30 mg/kg; in series [10], over 50 mg/kg. The ED50 with Mus musculus [37] is under 100 mg/kg; with Mus musculus [15] it was over 50 mg/kg; with Rattus norvegicus [4] it was over 30 mg/kg; with Rattus norvegicus [6], over 30 mg/kg; in the series with Mus musculus [38], 50 mg/kg.
With `CCC1(c2ccccc2)C(=O)NC(=O)NC1=O` [PHENOBARBITAL], the ED50 was found to be 9.1 mg/kg in the series with Rattus norvegicus [39] and 22 mg/kg with Mus musculus [40].

The term TD50 denotes the dose at which the toxic effect under study appears in half of the subjects. For orientation: ED50 means the dose at which the effect has come halfway, by size or by number of responders. A high value points to a need for a large dose. What is called IC50 is the concentration that gives 50% inhibition.
